# Experimental data: article PMC4465239 (Journal of autoimmunity, 2013)
# Read-outs that look alike come from different tables or passages of the source. Where no end group is shown, it is not given here. fluorescein = fluorescein label at the C-terminus
# B1: IL-2: recombinant mouse IL-2 (protein, UniProt P04351 21-169, looked up)
# Interleukin-2: APTSSSTSSSTAEAQQQQQQQQQQQQHLEQLLMDLQELLSRMENYRNLKLPRMLTFKFYLPKQATELKDLQCLEDELGPLRHVLDLTQSKSFQLEDAENFISNIRVTVVKLKGSDNTFECQFDDESATVVDFLRRWIAFCQSIISTSPQ
# Key:
# [1] = tested on: I-A^g7; experiment: Half life of peptide:MHC interaction; assay type: binding, mouse; conditions: HPSEC, 37°C
# Procedure, shortened: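 I-Ag7 monomer (1 µM) was loaded with 10 µM C-terminally fluoresceinated peptide for 24–72h at 37°C in 100mM citrate phosphate pH 5, 0.2% NP-40, 0.02% azide, 10mM EDTA and protease inhibitors. Free peptide was removed on a BSA-blocked G-50 spin column, and 2mM unlabelled competitor peptide was added. Samples dissociated at 37°C, were resolved by size-exclusion HPLC with fluorescence detection, and t½ = ln2/decay slope.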
# [2] = tested on: BDC-2.5 T cells; experiment: Proliferation of anergized cells with or without exogenous IL-2; assay type: cell-based, mouse; conditions: for proliferation on mimotope rechallenge with IL-2: with 3.5ng/well recombinant IL-2, mimotope+IL-2 vs. variant+IL-2 p=0.001; for proliferation on mimotope rechallenge without IL-2: without exogenous IL-2, mimotope vs. variant p=0.05
# Procedure, shortened: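 Anergy was induced as follows: 14 d with 1µM mimotope, then 14 d with 1µM mimotope or 10µM variant plus irradiated APC. Cells were rechallenged with irradiated syngeneic splenocytes and graded mimotope, with or without 3.5ng/well recombinant mouse IL-2, for 48h at 37°C. [3H]thymidine (0.4µCi/well) was added for a further 18h. Stimulation index = stimulated CPM/unstimulated CPM. One-way ANOVA with Bonferroni post test.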
# [3] = tested on: BDC-2.5 T cells; assay type: cell-based, mouse
# Procedure, shortened: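 BDC-2.5 splenocytes were primed 14 d with 1µM mimotope, Ficoll-purified, then restimulated 14 d with irradiated (3000 rad) syngeneic splenocytes plus 1µM mimotope or 10µM variant. They were then challenged with graded mimotope and irradiated splenocytes at 37°C. After 48h, 0.4µCi/well [3H]thymidine was added and incorporation counted 18h later. Four independent experiments in duplicate; mean ± SEM; Student's t test.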
# [4] = target: I-A^g7 monomer (class II MHC of the NOD mouse) (mouse (NOD)); experiment: SEC
Molecule,stability of complex with I-A^g7 [1],proliferation on mimotope rechallenge with IL-2 [2],proliferation on mimotope rechallenge without IL-2 [2],half life of the peptide:MHC complex [4],further results
"AHHPIWARMDA [mimotope, reference compound]",extremely stable complex,maintained a normal dose response to agonist stimulation,typical proliferation profile,–,"background proliferation with IL-2, no peptide rechallenge ([2]; cells not stimulated with peptide, plus 3.5ng/well recombinant IL-2): increased background proliferation"
AHYPIPADMDV [YPDV],much less stable complex,did not exhibit proliferation above background,little proliferation above background,–,induction of anergy [3]: sufficient to induce an anergic phenotype; induction of anergy ([3]; listed as MHC variant peptide): can induce anergy in BDC-2.5 T cells
AHYPIPADMDV-fluorescein [YPDV MHC variant peptide …],–,–,–,4 h,–
AHHPIWARMDA-fluorescein [BDC-2.5 mimotope peptide …],–,–,–,> 36 h,–
B1,–,–,–,–,"rescue of proliferation of anergized T cells by IL-2 ([2]; exogenous recombinant IL-2, 3.5ng/well): does not rescue proliferation of anergized T cells"
